These results are taken from ChEMBL document CHEMBL1142692, “Synthesis and biological evaluation of meperidine analogues at monoamine transporters” (J Med Chem, 2005).

pIC50, pKi: −log10 of the molar value. Where “and” joins values, the source holds several entries; their conditions need not be identical. Identical values can stand only once.

In assay [1] the target is T1, Mu-type opioid receptor (Homo sapiens, UniProt P35372). Description: Percent inhibition of [3H]DAMGO binding to rat brain mu-opioid receptor at 100 uM. As to conditions: target entry is the homologue from another species.
Assay [2] addresses T2, Norepinephrine transporter (Rattus norvegicus, UniProt Q9WTR4). Description: Inhibition of [3H]nisoxetine binding to rat norepinephrine transporter at 10 uM. A digest of the protocol:
(§1)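 Male Sprague-Dawley rat frontal cortex membranes in 50 mM Tris, 120 mM NaCl, 5 mM KCl, pH 7.4, 8 mg tissue per tube. Incubated with [3H]nisoxetine (final 0.5 nM) for 1 h on ice, then filtered. Desipramine defines nonspecific binding. Single-concentration values are % specific binding remaining at 10 µM. Mean ± SEM of three experiments in triplicate.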

Assay [3] concerns the target Sodium-dependent dopamine transporter (Rattus norvegicus) (UniProt P23977). Briefly: Percent inhibition of [3H]WIN-35428 binding to rat Dopamine transporter at 100 uM. In outline:
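Male Sprague-Dawley rat caudate-putamen membranes in modified Krebs-HEPES buffer, pH 7.4. Drug preincubated 5 min, then [3H]WIN 35,428 (final 1.5 nM) added for 1 h on ice, followed by filtration. Value is % inhibition at 100 µM.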

Assay [4] has the same target. Description: Percent inhibition of [3H]DA uptake in rat brain tissue at 100 uM. The assay is classed as functional, tissue-based. In outline: (§2)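 Rat caudate-putamen chopped into 225 µm slices, suspended in oxygenated modified Krebs-HEPES buffer at 37 °C. Tissue preincubated 5 min with drug, then [3H]dopamine (final 15 nM) added for 5 min. Uptake stopped with ice-cold buffer and filtration; accumulated label extracted and counted by liquid scintillation. Specific uptake reported after subtracting filter binding. Single-concentration values are % inhibition at 100 µM.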

Assay [5] has as its target T3, Monoamine transporters; serotonin & dopamine (Homo sapiens) (UniProt P31645+Q01959). Description: Ratio of binding affinity for dopamine and serotonin transporters. It counts as protein assay. A digest of the protocol:
(§3)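 Ratio of Ki values, DAT/SERT. DAT Ki from [3H]WIN 35,428 (1.5 nM) competition in rat caudate-putamen membranes on ice, 1 h. SERT Ki from [3H]paroxetine (0.2 nM) binding to rat midbrain membranes, 90 min at room temperature, with 1 µM citalopram defining nonspecific binding.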

Assay [6] concerns the target T1, Mu-type opioid receptor. Briefly: Inhibition of [3H]DAMGO binding to mu-opioid receptor.
The nature of assay [7]: Ratio of binding affinity for mu-opioid receptor and dopamine transporter.
A short description of assay [8]: Ratio of binding affinity of mu-opioid receptor and serotonin transporter.
For assay [9], the target named is T4, Sodium-dependent dopamine transporter (Rattus norvegicus, UniProt P23977). Briefly: Inhibition of [3H]-DA uptake in rat brain. It counts as functional, tissue-based. A digest of the protocol:
as §2

Assay [10] deals with Norepinephrine transporter (Rattus norvegicus) (UniProt Q9WTR4). Description: Percent inhibition of [3H]nisoxetine binding to norepinephrine transporter at 10 uM.
Assay [11] is described as follows: Ratio of binding affinity of mu-opioid receptor and dopamine transporter.
Assay [12] addresses T3, Monoamine transporters; serotonin & dopamine (Homo sapiens). Description: Ratio of binding affinity of dopamine and serotonin transporters. The assay is classed as protein assay. A digest of the protocol:
as §3

In assay [13] the target is T4, Sodium-dependent dopamine transporter. Briefly: Inhibitory concentration against [3H]DA uptake in rat brain tissue. The assay is classed as functional, tissue-based. In outline:
as §2

Assay [14] addresses Sodium-dependent dopamine transporter (Rattus norvegicus) (UniProt P23977). Briefly: Percent inhibition of [3H]dopamine uptake in rat brain tissue at 100 uM. It counts as functional, tissue-based. In outline: as §2
Assay [15] deals with T1, Mu-type opioid receptor. Briefly: Inhibition of [3H]DAMGO binding to mu-opioid receptor at 100 uM.
Assay [16] has as its target T2, Norepinephrine transporter. Description: Inhibition of [3H]-nisoxetine binding to rat norepinephrine transporter. In outline:
as §1

In assay [17] the target is Sodium-dependent dopamine transporter (Rattus norvegicus) (UniProt P23977). As to conditions: Brain, 100 uM.
Assay [18] has the same target. Particulars: Brain, 100 uM. The source holds these as a separate data set.
In assay [19] the target is T1, Mu-type opioid receptor. Description: Inhibition of [3H]-DAMGO binding to mu opioid receptor at 10 uM.
The nature of assay [20]: Ratio of binding affinity of mu-opioid receptor and dopamine taransporter.
In assay [21] the target is T4, Sodium-dependent dopamine transporter. Briefly: Inhibitory concentration against [3H]dopamine uptake in rat brain tissue. The assay is classed as functional, tissue-based. In outline:
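Rat caudate-putamen chopped into 225 µm slices, suspended in Krebs-HEPES buffer pregassed with 95% O2/5% CO2 at 37 °C. Tissue preincubated 5 min with or without drug (highest 100 µM), then [3H]dopamine (15 nM final) added for 5 min. Stopped with ice-cold buffer and filtration; accumulated label extracted and counted by scintillation; filter binding subtracted. Three experiments in triplicate.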

The target in assay [22] is T1, Mu-type opioid receptor. Briefly: Inhibition of [3H]-DAMGO binding to mu-opioid receptor.
The nature of assay [23]: Ratio of binding affinity of mu-opioid receptor and Serotonin transporter.
Assay [24] has as its target T3, Monoamine transporters; serotonin & dopamine (Homo sapiens). Description: Ratio of binding affinity of dopamine and Serotonin transporters. The assay is classed as protein assay. In outline:
as §3

T1 sequence (P35372 whole entry): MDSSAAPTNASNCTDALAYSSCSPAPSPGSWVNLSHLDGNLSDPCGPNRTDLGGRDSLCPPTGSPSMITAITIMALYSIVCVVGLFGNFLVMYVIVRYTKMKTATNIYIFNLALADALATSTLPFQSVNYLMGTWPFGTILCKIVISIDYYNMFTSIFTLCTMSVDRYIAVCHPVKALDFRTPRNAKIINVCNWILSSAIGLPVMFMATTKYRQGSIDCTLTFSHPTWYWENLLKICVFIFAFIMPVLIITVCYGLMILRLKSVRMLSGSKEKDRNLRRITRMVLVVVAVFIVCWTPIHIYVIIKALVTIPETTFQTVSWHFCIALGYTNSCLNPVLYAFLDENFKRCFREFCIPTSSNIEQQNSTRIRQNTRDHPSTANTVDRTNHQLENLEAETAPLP
T2 sequence (Q9WTR4 whole entry): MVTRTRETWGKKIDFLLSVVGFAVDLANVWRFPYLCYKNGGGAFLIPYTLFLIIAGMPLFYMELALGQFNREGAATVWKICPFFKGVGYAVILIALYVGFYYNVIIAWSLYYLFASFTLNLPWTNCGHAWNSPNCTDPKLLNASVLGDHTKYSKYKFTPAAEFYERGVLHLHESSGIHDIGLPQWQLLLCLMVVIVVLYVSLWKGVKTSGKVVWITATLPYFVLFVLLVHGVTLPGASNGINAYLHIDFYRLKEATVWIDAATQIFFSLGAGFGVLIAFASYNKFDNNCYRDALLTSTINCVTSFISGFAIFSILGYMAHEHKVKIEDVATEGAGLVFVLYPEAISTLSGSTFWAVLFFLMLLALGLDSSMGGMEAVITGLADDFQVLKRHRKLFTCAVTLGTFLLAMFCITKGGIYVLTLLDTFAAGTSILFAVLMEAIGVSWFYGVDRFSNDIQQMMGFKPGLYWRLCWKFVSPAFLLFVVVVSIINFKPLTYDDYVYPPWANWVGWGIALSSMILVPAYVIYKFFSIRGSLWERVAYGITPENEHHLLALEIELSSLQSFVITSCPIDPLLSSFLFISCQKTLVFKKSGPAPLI
Norepinephrine transporter (Rattus norvegicus), sequence (Q9WTR4 as listed by the source): as the sequence (Q9WTR4 whole entry) above
Sodium-dependent dopamine transporter (Rattus norvegicus), sequence (P23977 whole entry): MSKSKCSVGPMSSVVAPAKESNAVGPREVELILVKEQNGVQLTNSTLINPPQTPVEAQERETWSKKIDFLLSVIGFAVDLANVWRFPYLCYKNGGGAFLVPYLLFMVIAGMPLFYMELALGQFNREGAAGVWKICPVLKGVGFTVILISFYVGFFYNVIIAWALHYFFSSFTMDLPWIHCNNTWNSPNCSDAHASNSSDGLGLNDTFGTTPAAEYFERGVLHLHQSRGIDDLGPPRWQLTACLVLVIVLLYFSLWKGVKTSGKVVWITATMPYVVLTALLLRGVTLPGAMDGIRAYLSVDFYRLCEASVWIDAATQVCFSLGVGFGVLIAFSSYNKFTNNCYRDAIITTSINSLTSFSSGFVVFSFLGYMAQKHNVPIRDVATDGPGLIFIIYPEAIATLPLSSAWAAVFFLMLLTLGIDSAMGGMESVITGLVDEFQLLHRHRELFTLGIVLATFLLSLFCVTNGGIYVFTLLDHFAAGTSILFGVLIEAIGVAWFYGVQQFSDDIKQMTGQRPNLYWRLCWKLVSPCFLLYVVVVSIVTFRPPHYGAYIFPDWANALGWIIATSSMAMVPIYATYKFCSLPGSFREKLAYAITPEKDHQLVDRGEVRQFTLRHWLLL
T4 sequence (P23977 whole entry): as above
T3 sequence (P31645 whole entry, looked up): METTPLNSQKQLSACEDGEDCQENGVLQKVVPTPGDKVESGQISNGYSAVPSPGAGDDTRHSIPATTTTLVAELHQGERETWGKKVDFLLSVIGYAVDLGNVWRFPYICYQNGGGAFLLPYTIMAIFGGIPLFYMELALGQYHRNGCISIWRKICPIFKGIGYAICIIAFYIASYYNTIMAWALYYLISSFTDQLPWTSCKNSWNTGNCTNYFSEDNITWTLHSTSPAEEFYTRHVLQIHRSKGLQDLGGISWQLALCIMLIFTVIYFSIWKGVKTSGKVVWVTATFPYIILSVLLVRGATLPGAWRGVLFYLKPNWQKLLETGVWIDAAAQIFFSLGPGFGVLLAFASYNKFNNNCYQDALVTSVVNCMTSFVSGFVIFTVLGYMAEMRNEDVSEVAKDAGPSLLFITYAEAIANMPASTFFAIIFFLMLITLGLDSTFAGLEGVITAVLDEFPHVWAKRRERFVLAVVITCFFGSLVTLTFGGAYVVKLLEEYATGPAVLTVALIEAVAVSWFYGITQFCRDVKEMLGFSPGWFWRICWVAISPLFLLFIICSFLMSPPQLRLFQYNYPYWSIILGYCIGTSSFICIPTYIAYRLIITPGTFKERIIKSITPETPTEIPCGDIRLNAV
T3 sequence (Q01959 whole entry, looked up): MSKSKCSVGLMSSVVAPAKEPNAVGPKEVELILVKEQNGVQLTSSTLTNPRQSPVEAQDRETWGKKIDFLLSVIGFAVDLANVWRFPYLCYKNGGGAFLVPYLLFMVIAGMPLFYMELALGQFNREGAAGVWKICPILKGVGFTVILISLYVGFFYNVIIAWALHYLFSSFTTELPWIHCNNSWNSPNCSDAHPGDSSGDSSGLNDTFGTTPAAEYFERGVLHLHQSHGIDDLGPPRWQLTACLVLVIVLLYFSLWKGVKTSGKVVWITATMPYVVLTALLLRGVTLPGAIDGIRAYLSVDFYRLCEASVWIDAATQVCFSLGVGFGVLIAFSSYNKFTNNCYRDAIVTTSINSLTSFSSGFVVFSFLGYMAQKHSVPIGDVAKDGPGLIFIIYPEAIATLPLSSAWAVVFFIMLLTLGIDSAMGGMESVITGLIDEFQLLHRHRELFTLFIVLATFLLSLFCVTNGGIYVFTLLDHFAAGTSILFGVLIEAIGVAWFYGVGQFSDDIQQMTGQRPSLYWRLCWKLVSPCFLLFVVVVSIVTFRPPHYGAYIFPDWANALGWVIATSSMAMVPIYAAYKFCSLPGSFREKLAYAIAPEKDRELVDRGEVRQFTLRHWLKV

Turning to `CN1CCC(C#N)(c2ccc(F)cc2)CC1`, the figures for the inhibition in assay [1], in assay [3] and in assay [4] were 15%, 45% and 8%, respectively. In assay [2], the pKi is 3.99.
Regarding `CN1CCC(C#N)(c2ccc(Cl)c(Cl)c2)CC1`, the inhibition stood at 46% in [1] and 94.1% in assay [10]. For the same compound, the values for the Ratio in assay [5], in assay [7] and in [8] were 3.32, 15 and 49.7, respectively. The compound also gave a pKi in [6] of 4.40. Moreover, the negative logarithm of the IC50 (pIC50) in assay [9] was 4.95.
On to `CCOC(=O)C1(c2ccc(C)cc2)CCN(C)CC1`, for which, in assay [6], the negative-log Ki (pKi) is 5.57. Moreover, the Ratio in assay [11] came out at 0.22; in [8], 1.66; in assay [12], 7.69. Also, in assay [13], the pIC50 was 4.12. In addition, the inhibition in assay [10] was found to be 57.6%.
As for `CN1CCC(C#N)(c2ccc3ccccc3c2)CC1`, the figures for the inhibition in assay [14], in assay [1] and in [10] were 11%, 61% and 88.1%, respectively. The same compound gave a pKi in [15] of 4.81. In addition, the Ratio in assay [11] turned out to be 6.53; in assay [8], 123; in assay [12], 18.9.
`CCOC(=O)C1(c2ccc(Cl)c(Cl)c2)CCN(C)CC1`: in assay [14], the inhibition worked out at 22%. In addition, the values for the pKi in assay [6] and in [16] were 5.69 and 4.13, respectively. The results for the Ratio in assay [11], in assay [8] and in assay [12] were 16.3, 109 and 6.68, respectively. Besides, in [13], the pIC50 was 5.22 and 5.85.
Turning to `CCOC(=O)C1(c2ccc3ccccc3c2)CCN(C)CC1`, the inhibition in assay [14] was 16%. The figures for the pKi in assay [6] and in assay [16] were 5.69 and 4.15, respectively. The Ratio in [11] was 1.78; in assay [8] it was 282; in [12], 158. Also, the pIC50 in [13] was 5.50 and 4.94.
As to `CCOC(=O)C1(c2ccc(I)cc2)CCN(C)CC1`, the results for the pKi in assay [6] and in assay [16] were 5.63 and 3.28, respectively. For the same compound, the Ratio in assay [8] came to 111. Further, in assay [13], the pIC50 is 4.95.
In assay [6], `Cc1ccc(C2(C#N)CCN(C)CC2)cc1` had a pKi of 4.39. Further, the Ratio in assay [11] worked out at 0.97; in assay [8] it was 2.96; in assay [12], 3.05. The values for the inhibition in [10], in [17] and in [18] were 103%, 46% and 22%, respectively.
Regarding `CN1CCC(C#N)(c2ccc(I)cc2)CC1`, the results for the inhibition in assay [1] and in [19] were 61% and 93.6%, respectively. The pKi in [15] was 4.76. The values for the Ratio in assay [20], in assay [8] and in assay [12] were 2.07, 40.2 and 19.4, respectively. The pIC50 in assay [21] is 4.44.
As to `CN1CCC(C#N)(c2ccc(Cl)cc2)CC1`, the inhibition in assay [1] amounted to 51%; in [10], 106%; in assay [4], 36%. This compound gave a pKi in [15] of 4.43. The Ratio in [11] was found to be 1.67; in [8], 0.18; in [12], 4.31.
In the case of `CCOC(=O)C1(c2ccc(Cl)cc2)CCN(C)CC1`, the pKi in assay [6] was 5.36; in [16] it was 3.22. Further, the Ratio came out at 1.08 in [11], 15.9 in [8] and 14.8 in assay [12]. In addition, the pIC50 in assay [9] is 4.57.
As for `CCOC(=O)C1(c2ccc(F)cc2)CCN(C)CC1`, the inhibition was determined as 47% in assay [14] and 71.9% in [10]. The Ratio in [22] turned out to be 0.14; in [23], 4.77; in assay [24], 34.7.
